Assays:
Candida [1] = assay: Ratio of fluconazole MIC to compound MIC for Candida mycoderma; format: functional
How it was run: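 MICs for the compound and for fluconazole against Candida mycoderma were measured in parallel by twofold broth microdilution in 96-well plates, following NCCLS guidance, in triplicate. The ratio was then taken from the two MICs.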

[2] = Stability of the compound at 30 to 80 degC after 30 mins by UV spectrophotometry; format: physicochemical; conditions: 0.5 h
How it was run: (§1)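 Stability followed by UV spectrometry across pH 6.5–8.5 and temperatures 30–80 °C.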

Candida albicans = assay: Antifungal activity against Candida albicans after 24 hrs by twofold broth dilution method; format: functional
How it was run: (§2)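 MIC by NCCLS-recommended twofold broth microdilution, run in triplicate. Strains: B. subtilis ATCC6633, E. coli DH52, M. luteus ATCC4698, P. vulgaris ATCC6896, S. dysenteriae, S. aureus ATCC25923, MRSA N315, C. albicans ATCC76615, C. mycoderma. References were chloromycin, norfloxacin and berberine for bacteria, and fluconazole for fungi.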

Shigella dysenteriae = assay: Antibacterial activity against Shigella dysenteriae after 24 hrs by twofold broth dilution method; format: functional; how it was run: as §2
Staphylococcus aureus [3] = assay: Antibacterial activity against Staphylococcus aureus ATCC 25923 after 24 hrs by twofold broth dilution method; format: functional; conditions: ATCC 25923, 24 h; how it was run: as §2
Albumin [4] = target: T1, Albumin (Homo sapiens, UniProt P02768); assay: Binding affinity to human serum albumin assessed as decrease in fluorescence quenching at 286K by UV-Vis spectroscopy; format: ADME; conditions: isolated protein
How it was run: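 Fluorescence of HSA fixed at 1.0 × 10^-5 mol L^-1, titrated with compound in 0.2 × 10^-5 mol L^-1 steps. Excitation 295 nm, emission scanned 300–450 nm, slits 2.5 nm, 1.0 cm quartz cells. Spectra recorded at several temperatures (286, 295, 298, 304, 310 K are cited in places). Data fitted by Stern–Volmer, modified Stern–Volmer and Scatchard equations to give binding constants and site number.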

[5] = Octanol-water partition coefficient, log P of the compound after 24 hrs by UV-Vis spectrophotometry; format: physicochemical
Bacillus subtilis [6] = assay: Antibacterial activity against Bacillus subtilis after 24 hrs by twofold broth dilution method; format: functional; how it was run: as §2
Escherichia coli [7] = assay: Antibacterial activity against Escherichia coli DH52 after 24 hrs by twofold broth dilution method; format: functional; conditions: DH52, 24 h; how it was run: as §2
Proteus vulgaris = assay: Antibacterial activity against Proteus vulgaris after 24 hrs by twofold broth dilution method; format: functional; how it was run: as §2
[8] = Stability of the compound at pH 6.5 to 8.5 after 30 mins by UV spectrophotometry; format: physicochemical; conditions: buffer, pH 6.5, 0.5 h; how it was run: as §1
Staphylococcus aureus [9] = assay: Antibacterial activity against methicillin-resistant Staphylococcus aureus N315 after 24 hrs by twofold broth dilution method; format: functional; conditions: N315, 24 h; how it was run: as §2
Pseudomonas aeruginosa [10] = assay: Ratio of clinafloxacin MIC to compound MIC for Pseudomonas aeruginosa; format: functional
[11] = Solubility of the compound in phosphate buffer at pH 7.5 after 20 hrs by UV spectrophotometry; format: physicochemical
How it was run: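 Phosphate buffer pH 7.5 added to solid; suspension sonicated 10 min, then shaken at room temperature for 20 h and centrifuged. Supernatant concentration read by UV absorbance against a regression calibration curve (278 and 340 nm).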

Albumin [12] = target: T1, Albumin; assay: Binding affinity to human serum albumin by UV-Vis spectrophotometry; format: ADME; conditions: isolated protein
How it was run: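 HSA UV–vis absorption spectrum compared with the difference spectrum of HSA–compound complex minus compound at equal concentration; recorded at room temperature in 1.0 cm quartz cells.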

Candida [13] = assay: Antifungal activity against Candida mycoderma after 24 hrs by twofold broth dilution method; format: functional; how it was run: as §2
Pseudomonas aeruginosa [14] = assay: Antibacterial activity against Pseudomonas aeruginosa after 24 hrs by twofold broth dilution method; format: functional
How it was run: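 Twofold broth dilution in 96-well microplates following NCCLS guidance; MIC read as the endpoint; tests run in triplicate.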

Micrococcus luteus = assay: Antibacterial activity against Micrococcus luteus ATCC 4698 after 24 hrs by twofold broth dilution method; format: functional; conditions: ATCC 4698, 24 h; how it was run: as §2
Bacillus subtilis [15] = assay: Ratio of chloromycin MIC to compound MIC for Bacillus subtilis; format: functional
Staphylococcus aureus [16] = assay: Ratio of berberin MIC to compound MIC for Staphylococcus aureus ATCC 25923; format: functional
Escherichia coli [17] = assay: Ratio of chloromycin MIC to compound MIC for Escherichia coli DH52; format: functional
Staphylococcus aureus [18] = assay: Ratio of chloromycin MIC to compound MIC for Staphylococcus aureus ATCC 25923; format: functional

T1 sequence (P02768 whole entry): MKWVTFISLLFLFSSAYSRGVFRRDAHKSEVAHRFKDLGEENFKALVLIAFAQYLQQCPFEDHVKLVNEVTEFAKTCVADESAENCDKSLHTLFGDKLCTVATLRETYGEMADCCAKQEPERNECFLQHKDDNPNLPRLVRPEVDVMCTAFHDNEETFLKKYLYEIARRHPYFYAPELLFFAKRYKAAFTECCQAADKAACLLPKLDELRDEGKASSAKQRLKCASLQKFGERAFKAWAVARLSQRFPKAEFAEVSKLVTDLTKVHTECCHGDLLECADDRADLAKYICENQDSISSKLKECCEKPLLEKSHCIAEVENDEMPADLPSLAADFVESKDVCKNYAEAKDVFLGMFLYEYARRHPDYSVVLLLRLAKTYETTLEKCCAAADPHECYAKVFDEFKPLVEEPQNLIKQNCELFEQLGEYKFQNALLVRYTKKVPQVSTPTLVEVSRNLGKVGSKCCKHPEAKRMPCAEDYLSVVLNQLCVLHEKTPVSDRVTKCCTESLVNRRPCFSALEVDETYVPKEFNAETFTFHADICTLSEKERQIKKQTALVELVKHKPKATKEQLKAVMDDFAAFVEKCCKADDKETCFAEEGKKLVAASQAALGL

Compound	Stability [2]	MIC (Candida albicans) [µg/mL]	MIC (Shigella dysenteriae) [µg/mL]	MIC (Staphylococcus aureus [3]) [µg/mL]	logP at 24 h [5]	MIC (Bacillus subtilis [6]) [µg/mL]	MIC (Escherichia coli [7]) [µg/mL]	MIC (Proteus vulgaris) [µg/mL]	Stability [8]	MIC (Staphylococcus aureus [9]) [µg/mL]	solubility at 20 h [11] [µg/mL]	MIC (Candida [13]) [µg/mL]	MIC (Pseudomonas aeruginosa [14]) [µg/mL]	MIC (Micrococcus luteus) [µg/mL]	further results
COc1ccc2cc3[n+](cc2c1OCCN(CCn1cncc1[N+](=O)[O-])Cc1ccc(F)cc1F)CCc1cc2c(cc1-3)OCO2.[Cl-]	Stable	8	4	8	0.52	32	8	4	Stable	16	98.1	1	8	8	Ratio (Candida [1]): 4; Activity (Albumin [4]): Active; Ratio (Pseudomonas aeruginosa [10]): 2; Activity (Albumin [12]): Active
COc1ccc2cc3[n+](cc2c1OCCN(CCn1cncc1[N+](=O)[O-])Cc1ccccc1Cl)CCc1cc2c(cc1-3)OCO2.[Cl-]	Stable	4	8	2	0.56	4	4	16	Stable	8	86.4	32	8	32	Ratio (Bacillus subtilis [15]): 4; Ratio (Staphylococcus aureus [16]): 8; Ratio (Escherichia coli [17]): 4; Ratio (Staphylococcus aureus [18]): 8

— ChEMBL document CHEMBL2401717, “Synthesis and bioactive evaluation of novel hybrids of metronidazole and berberine as new type of antimicrobial agents and their transportation behavior by human serum albumin” (Bioorg Med Chem, 2013)
